From ChEMBL document CHEMBL4028846, “Insights on the Interaction between Transthyretin and Aβ in Solution. A Saturation Transfer Difference (STD) NMR Analysis of the Role of Iododiflunisal” (J Med Chem, 2017)
Active and inactive are the calls of the source. The rule behind the calls is not given here.

Experiments:
Transthyretin [1] = molecular target: T1, Transthyretin (Homo sapiens, UniProt P02766); assay: Binding affinity to recombinant human transthyretin expressed in Escherichia coli BL21 at 1:50 protein to ligand molar ratio by STD-NMR spectroscopic method
Summary of the method: (§1)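 Human recombinant WT TTR expressed in E. coli, purified by ion exchange then preparative gel electrophoresis. Protein 20−50 μM in PBS pH 6.0, […] 1:20 to 1:50, 298−313 K, optimized per case. On-resonance at aliphatic region (δ −0.2 to 0.16 ppm), off-resonance δ 100 ppm. Saturation by 20 ms PC9 pulse train, 2 s total, 600 MHz.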

Transthyretin [2] = molecular target: T1, Transthyretin; assay: Binding affinity to recombinant human transthyretin expressed in Escherichia coli BL21 by STD-NMR spectroscopic method
Summary of the method: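 Human recombinant WT TTR expressed in E. coli, purified by ion exchange then preparative gel electrophoresis. On-resonance at aliphatic region (δ −0.2 to 0.16 ppm), off-resonance δ 100 ppm. Saturation by 20 ms PC9 pulse train, 2 s total, 600 MHz.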

Transthyretin [3] = molecular target: T1, Transthyretin; assay: Binding affinity to recombinant human transthyretin expressed in Escherichia coli BL21 at 1:4 protein to ligand molar ratio in presence of EGCG by STD-NMR spectroscopic method
Transthyretin [4] = molecular target: T1, Transthyretin; assay: Binding affinity to recombinant human transthyretin expressed in Escherichia coli BL21 at 1:20 to 1:50 […] molar ratio by STD-NMR spectroscopic method; summary of the method: as §1
Transthyretin [5] = molecular target: T1, Transthyretin; assay: Binding affinity to recombinant human transthyretin expressed in Escherichia coli BL21 at 1:45 protein to ligand molar ratio in presence of EGCG by STD-NMR spectroscopic method
Transthyretin [6] = molecular target: T1, Transthyretin; assay: Binding affinity to recombinant human transthyretin expressed in Escherichia coli BL21 at 1:45 protein to ligand molar ratio by STD-NMR spectroscopic method; summary of the method: as §1
Transthyretin [7] = molecular target: T1, Transthyretin; assay: Binding affinity to recombinant human transthyretin expressed in Escherichia coli BL21 at 1:45 protein to ligand molar ratio in presence of IDIF by STD-NMR spectroscopic method

`O=C(O[C@@H]1Cc2c(O)cc(O)cc2O[C@@H]1c1cc(O)c(O)c(O)c1)c1cc(O)c(O)c(O)c1` [EPIGALOCATECHIN GALLATE] was tested, and the Activity (Transthyretin [1]) was “Active” and the Kd (Transthyretin [2]) was 400 nM.

For `CN(C)C[C@H](O)[C@@H](O)[C@H](O)[C@H](O)CO.O=C(O)c1cc(-c2ccc(F)cc2F)cc(I)c1O`, the Activity (Transthyretin [3]) was “Active” and the Activity (Transthyretin [4]) was “Active”.

In the case of `CC(C)C[C@H](NC(=O)[C@H](CCCCN)NC(=O)[C@H](CCC(N)=O)NC(=O)[C@H](Cc1cnc[nH]1)NC(=O)[C@H](Cc1cnc[nH]1)NC(=O)[C@@H](N)C(C)C)C(=O)N[C@H](C(=O)N[C@@H](Cc1ccccc1)C(=O)N[C@@H](Cc1ccccc1)C(=O)N[C@@H](C)C(=O)N[C@@H](CCC(=O)O)C(=O)N[C@@H](CC(=O)O)C(=O)N[C@H](C(=O)NCC(=O)N[C@@H](CO)C(=O)N[C@@H](CC(N)=O)C(=O)N[C@@H](CCCCN)C(=O)O)C(C)C)C(C)C`, the Activity (Transthyretin [5]) is reported as “inactive”, the Activity (Transthyretin [6]) is reported as “Active” and the Activity (Transthyretin [7]) is reported as “Active”.

In the case of `CN(C)C[C@H](O)[C@@H](O)[C@H](O)[C@H](O)CO.O=C(O)c1cc(-c2ccc(F)cc2F)ccc1O`, the Activity (Transthyretin [4]) is reported as “Active”.

With H-YEVHHQKLVFF-OH the Activity (Transthyretin [4]) was “inactive”.

With `C[C@H](NC(=O)[C@@H](N)CC(=O)O)C(=O)N[C@@H](CCC(=O)O)C(=O)N[C@@H](Cc1ccccc1)C(=O)N[C@@H](CCCNC(=N)N)C(=O)N[C@@H](Cc1cnc[nH]1)C(=O)N[C@@H](CC(=O)O)C(=O)N[C@@H](CO)C(=O)NCC(=O)N[C@@H](Cc1ccc(O)cc1)C(=O)N[C@@H](CCC(=O)O)C(=O)O` the Activity (Transthyretin [4]) was “inactive”.
